Data from publication PMC7012720 (Journal of inorganic biochemistry, 2019).
Several values for one entry are separate records, joined by “and”; a condition that tells them apart may be missing. Identical values can stand only once. Like-named read-outs stand apart in the source and are kept apart here.

Tests used:
MCF7 (breast cancer) = conditions: cited from earlier work
MDA-MD-231 (breast CSC) = conditions: cited from earlier work
[1] = standard deviation in parenthesis; cited from earlier work
MCF10A (normal) = conditions: cited from earlier work
Log = format: physicochemical; conditions: for Estimated Log(Do/w) of protonation state: best fit of Figures 2–4, error +/− 0.2
Outline: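 Modified shake-flask method in the dark, using 0.1 M acetate (pH 4.00–5.25) or 0.1 M phosphate (pH 5.8–8.0) buffer. Octanol and buffer were mutually pre-saturated for 24 h. Test compound (200 μM) in buffer-saturated octanol was stirred 1:1 with octanol-saturated buffer for 24 h at ambient temperature. The filtered aqueous phase was quantified by UV-Vis. logD = log([Ru]org/[Ru]aq), quadruplicate mean. Per-species values were fitted from pKa-based fractions.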

[2] = Mole fractions of protonation states calculated from pKa values; format: physicochemical
HeLa (cervical cancer) = conditions: cited from earlier work
[3] = read-out: IC50 light, irradiation for one hour with blue light (450 nm)

## [(bipy)2Ru(6,6’-dhbp)]^2+ [Compound 1A]
MCF7 (breast cancer); MCF7
  PI (phototoxicity index, IC50 dark / IC50 light): ~1
MCF7 (breast cancer); read-out: IC50 dark, MCF7, dark
  IC50: > 500 µM
MCF7 (breast cancer); read-out: IC50 light, MCF7, irradiation for one hour with blue light (450 nm)
  IC50: > 500 µM
MDA-MD-231 (breast CSC); MDA-MD-231
  PI (phototoxicity index, IC50 dark / IC50 light): 3.5
MDA-MD-231 (breast CSC); read-out: IC50 dark, MDA-MD-231, dark
  IC50: 1010 µM
MDA-MD-231 (breast CSC); read-out: IC50 light, MDA-MD-231, irradiation for one hour with blue light (450 nm)
  IC50: 290 µM
[1]
  pKa1: 5.26
  pKa2: 7.27
  pKa avg: 6.3
MCF10A (normal)
  PI (phototoxicity index, IC50 dark / IC50 light): >2.4
MCF10A (normal); read-out: IC50 dark, dark
  IC50: > 500 µM
MCF10A (normal); [3]
  IC50: 210 µM
Log; Acidic Form (XA)
  Estimated Log(Do/w) of protonation state: −0.1
Log; Basic Form (XB)
  Estimated Log(Do/w) of protonation state: 1.6
Log; Monoprotic Acid
  Estimated Log(Do/w) of protonation state: 0.9
Log; orders of magnitude / log units, listed as 1
  Increase of Log(Do/w) from acidic form (XA) to basic form (XB): ~ 1.7 and 1.7
Log; pH 4.00, 0.1M Acetate Buffer
  Log(Do/w): 0.04(3)
Log; pH 5.00, 0.1M Acetate Buffer
  Log(Do/w): 0.11(2)
Log; pH 6.00, 0.1M Phosphate Buffer
  Log(Do/w): 0.57(2)
Log; pH 6.60, 0.1M Phosphate Buffer
  Log(Do/w): 1.10(2)
Log; pH 7.00, 0.1M Phosphate Buffer
  Log(Do/w): 1.18(1)
Log; pH 7.40, 0.1M Phosphate Buffer
  Log(Do/w): 1.36(1)
Log; pH 8.00, 0.1M Phosphate Buffer
  Log(Do/w): 1.39(2)
[2]; pH 6.0 to 6.6
  Proportion of monoprotic species: 80–83%
[2]; pH 7.4
  Mole fraction of acidic form (XA): ~0.003
  Mole fraction of monoprotic species: ~0.42
HeLa (cervical cancer)
  PI (phototoxicity index, IC50 dark / IC50 light): 0.73
HeLa (cervical cancer); read-out: IC50 dark, dark
  IC50: 148 µM
HeLa (cervical cancer); [3]
  IC50: 202 µM
